Experimental data: ChEMBL document CHEMBL1275426, “Apoptosis induced by aminoglycosides in LLC-PK1 Cells: comparative study of neomycin, gentamicin, amikacin, and isepamicin using electroporation” (Antimicrob Agents Chemother, 2008)
The source made the active and inactive calls. The rule behind the calls is not given here.

Key:
[1] = system: Homo sapiens; experiment: Drug uptake in human at 15 mg/kg; format: ADME, organism-based; parameters: dose 15 mg/kg; settings: in vivo
[2] = system: LLC-PK1; experiment: Induction of apoptosis in pig LLC-PK1 cells at 0.064 mM after 24 hrs electoporated in presence of compound; format: functional, cell-based; settings: Sus scrofa
Procedure, shortened: (§1)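 LLC-PK1 cells were electroporated with or without aminoglycoside at increasing concentrations, up to 0.384 mM, present during the pulse. Cells were then returned to aminoglycoside-free medium. Apoptotic nuclei were enumerated 24 h later. Values are mean ± SD, n = 3, by two-tailed ANOVA against controls.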

[3] = system: LLC-PK1; experiment: Induction of apoptosis in pig LLC-PK1 cells measured at 0 to 3 mM after 2 days by DAPI staining; format: functional, cell-based; settings: Sus scrofa
Procedure, shortened: (§2)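 LLC-PK1 cells were incubated for 48 h over a concentration series: 0 to 3 mM, or 3 to 9 mM. Apoptotic nuclei were scored as a percentage by DAPI staining under the microscope. Values are mean ± SD, n = 3, by two-tailed ANOVA against drug-free cells.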

[4] = system: LLC-PK1; experiment: Induction of apoptosis in pig LLC-PK1 cells assessed as caspase 3 activity at 2 mM after 2 days […]; format: functional, cell-based; settings: Sus scrofa
Procedure, shortened: (§3)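 Renal LLC-PK1 cells were incubated up to 3 days with 2 mM drug in continuous exposure. Caspase 3 activity was measured with the fluorogenic substrate N-acetyl-Asp-Glu-Val-Asp-7-amido-4-methylcoumarin and expressed as % of matched untreated controls. The positive control was camptothecin at 14.3 μM. Values are mean ± SD, n = 3, by two-tailed ANOVA against matched controls.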

[5] = system: LLC-PK1; experiment: Induction of apoptosis in pig LLC-PK1 cells at 2 mM by DAPI staining; format: functional, cell-based; settings: Sus scrofa, TDE = time-dependent effect
Procedure, shortened: (§4)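 LLC-PK1 cells were incubated without drug or with 2 mM or 6 mM aminoglycoside for up to 3 days. Nuclei were stained with DAPI, and the percentage of apoptotic nuclei was counted by microscopy. Camptothecin at 14.3 μM served as positive control. Values are mean ± SD, n = 3, by two-tailed ANOVA against matched controls.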

[6] = system: LLC-PK1; experiment: Induction of apoptosis in pig LLC-PK1 cells at 0.1mM after 24 hrs electoporated in presence of compound; format: functional, cell-based; settings: Sus scrofa; procedure, shortened: as §1
[7] = system: LLC-PK1; experiment: Induction of apoptosis in pig LLC-PK1 cells assessed as caspase 3 activity at 2 mM after 1 day […]; format: functional, cell-based; settings: Sus scrofa; procedure, shortened: as §3
[8] = system: LLC-PK1; experiment: Induction of necrosis in pig LLC-PK1 cells assessed as lactate dehydrogenase release; format: functional, cell-based; settings: Sus scrofa
[9] = system: LLC-PK1; experiment: Induction of apoptosis in pig LLC-PK1 cells upto 9 mM after 2 days by DAPI staining; format: functional, cell-based; settings: Sus scrofa; procedure, shortened: as §2
[10] = system: LLC-PK1; experiment: Induction of apoptosis in pig LLC-PK1 cells at 6 mM after 2 days by DAPI staining; format: functional, cell-based; settings: Sus scrofa; procedure, shortened: as §4
[11] = system: LLC-PK1; experiment: Induction of apoptosis in pig LLC-PK1 cells at 6 mM after 3 days by DAPI staining; format: functional, cell-based; settings: Sus scrofa; procedure, shortened: as §4
[12] = system: LLC-PK1; experiment: Induction of apoptosis in pig LLC-PK1 cells at 6 mM after 1 day by DAPI staining; format: functional, cell-based; settings: Sus scrofa; procedure, shortened: as §4
[13] = system: LLC-PK1; experiment: Induction of apoptosis in pig LLC-PK1 cells at 0.192 to 0.384 mM after 24 hrs electoporated in presence of compound; format: functional, cell-based; settings: Sus scrofa; procedure, shortened: as §1

Q: GENTAMICIN [listing 1 of 2 here] was tested. Which Drug uptake [1] did it give?
A: 8.56 µmol/kg

Q: How did the Activity [2] turn out when `NC[C@@H]1O[C@H](O[C@H]2[C@@H](O)[C@H](O[C@@H]3[C@@H](O)[C@H](N)C[C@H](N)[C@H]3O[C@H]3O[C@H](CN)[C@@H](O)[C@H](O)[C@H]3N)O[C@@H]2CO)[C@H](N)[C@@H](O)[C@@H]1O` was run?
A: Active

Q: GENTAMICIN [listing 2 of 2 here] was tested. Which Activity [3] did it give?
A: Dose-dependent effect

Q: What about the Activity [4] of the same compound?
A: Active

Q: What about the Activity [5] of the same compound?
A: tde

Q: And the Activity [6]?
A: Active

Q: And the Activity [7]?
A: Active

Q: What does the source list for `NCC[C@H](O)C(=O)N[C@@H]1C[C@H](N)[C@@H](O[C@H]2O[C@H](CN)[C@@H](O)[C@H](O)[C@H]2O)[C@H](O)[C@H]1O[C@H]1O[C@H](CO)[C@@H](O)[C@H](N)[C@H]1O` [AMIKACIN]?
A: Activity [8]: inactive; Activity [9]: inactive; Activity [10]: inactive; Activity [11]: Active; Drug uptake [1]: 25.6 µmol/kg; Activity [12]: inactive

Q: `CN[C@@H]1[C@@H](O)[C@@H](O[C@@H]2[C@@H](O)[C@H](O[C@H]3O[C@H](CN)[C@@H](O)[C@H](O)[C@H]3O)[C@@H](N)C[C@H]2NC(=O)[C@@H](O)CN)OC[C@]1(C)O` was tested. Which Activity [13] did it give?
A: Active
